# Screening results: PubChem BioAssay, several laboratories
# Rpn11 inh – Rpn11 (PSMD14) deubiquitinase inhibitors, primary screen, biochemical, fluorescence polarization, uHTS. 26S proteasome non-ATPase regulatory subunit 14 (Homo sapiens), O00487. human 26S proteasome, Ub4-pepOG fluorescence polarization; 20S core pre-blocked with epoxomicin. calls only at 20 µM. hit rate 0.59% among 360,000. AID 588493, 2011;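 active means inhibition at 20 µM, scaled to each plate's controls, above about 33%, limit read from the data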
# Target sequence (O00487 whole entry, looked up): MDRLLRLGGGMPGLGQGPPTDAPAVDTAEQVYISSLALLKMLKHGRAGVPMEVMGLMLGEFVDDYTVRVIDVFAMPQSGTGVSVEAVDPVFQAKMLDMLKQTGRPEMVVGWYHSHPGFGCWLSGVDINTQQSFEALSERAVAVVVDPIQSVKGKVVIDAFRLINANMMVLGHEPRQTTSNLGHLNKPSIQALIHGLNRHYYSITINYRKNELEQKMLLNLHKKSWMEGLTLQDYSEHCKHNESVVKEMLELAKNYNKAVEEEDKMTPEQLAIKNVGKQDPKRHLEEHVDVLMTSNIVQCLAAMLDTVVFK
# CSN inh – inhibitors of CSN-mediated cullin deneddylation, primary screen, biochemical, fluorescence polarization, uHTS; COP9 signalosome complex subunit 5 (Homo sapiens), Q92905; Purified CSN, SCF-Nedd8-OG deneddylation; inhibition, % at 12.5 µM; hit rate 0.38% among 360,000;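 active means pattern-corrected inhibition above about 35%, with an unprinted fluorescence ratio check between 0.5 and 1.5, limit read from the data, passing the limit was not always enough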;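 further: 0% = enzyme with substrate and 100% = substrate without enzyme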
#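 Assay system: purified human Csn5 enzyme expressed in HEK293T cells; measure: % inhibition; also added: SCFSkp2-Nedd8OG substrate at 10 nM final; technique: fluorescence polarization; times: reaction 90 min, room temperature; medium: Tris buffer pH 7.5, NaCl, DTT, Tween-20, trehalose, ovalbumin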
# HNF4A DNA FP – change in binding of human HNF4A to DNA, primary screen, biochemical, fluorescence polarization, FITC-DNA; AID 1224865, 2016; Hepatocyte nuclear factor 4-alpha (Homo sapiens), P41235; 1 h; activity change, % at 10 µM; hit rate 0.3% among 360,000; in the data active means activity change above about 30%, passing the limit was not always enough
# TPT1 inhibitor – Candida albicans TPT1 enzyme inhibitors, primary screen, biochemical, fluorescence polarization; tRNA 2'-phosphotransferase TPT1 (Candida albicans SC5314); AID 1962, 2009; recombinant caTPT1, FP RNA substrate dephosphorylation; inhibition, % at 5 µM; hit rate 0.81% among 300,000;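 active means inhibition above the mean of all tested compounds plus 3 SD, set per screening campaign, cut at about 24% in these data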;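 further: plate controls were DMSO alone for no effect and ferristatin control at 100 nM for full effect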
# IDE inh – human IDE inhibitors in live cells, primary screen, fluorescence polarization, HEK cells, FAbetaB substrate | Insulin-degrading enzyme (Homo sapiens), P14735 | FAbetaB cleavage | inhibition, % at 5.59 µM | hit rate 0.41% among 320,000 | AID 434962, 2010;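 active means percent inhibition above the average of all tested compounds plus 3 SD, set per screening campaign, cut at about 16% in these data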;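 further: IDE supplied by intact live HEK cells; FP after avidin binding of uncleaved biotin substrate so inhibition keeps polarization high; 0% = DMSO wells and 100% = 60 µM reference IDE inhibitor Ii1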
# IDE act – human IDE activators in live cells, primary screen, fluorescence polarization, HEK cells, FAbeta-B substrate; activation, % at 5.96 µM; Insulin-degrading enzyme (Homo sapiens), P14735; AID 493087, 2011; hit rate 0.073% among 340,000; FAbeta-B cleavage; 0% vehicle, 100% cell-free pure enzyme wells;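 active means activation above the mean of all tested compounds plus 3 SD, set per screening campaign, cut at about 17% in these data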
# * marks the source's active call; other numbers are inactive results; i = inactive; . = no result shown; + = active, no number. A selection: hits, their analogues and other compounds. The true share with any hit is near 1.7%.
SMILES,Rpn11 inh,CSN inh,HNF4A DNA FP,TPT1 inhibitor,IDE inh,IDE act
Cc1ccc(Cn2nc(C)c(C(=O)N3CCN(S(=O)(=O)/C=C/c4ccccc4)CC3)c2C)cc1,i,-6.2,0.2,.,-2.7,32.8*
Cc1ccc(N/C=C(\C#N)S(=O)(=O)c2ccccc2)cc1,i,-11.0,0.9,-1.1,2.6,18.1*
CSc1nc2ccc(NC(=O)c3c(-c4ccccc4)noc3C)cc2s1,i,-3.8,2.0,2.4,2.6,5.0
Cc1cc(OCC(=O)Nc2cccc(S(=O)(=O)N3CCCC3)c2)ccc1Cl,i,1.4,0.2,.,.,-0.2
Cc1occc(=O)c1OC(=O)Nc1ccc(Cl)c(Cl)c1,+,-13.3,4.9,2.9,2.2,-1.2
CCn1c2ccccc2c2cc(/C=N/NC(=O)c3ccccc3C)ccc21,i,-0.5,-1.8,0.3,5.8,-2.3
N#C/C(=C\c1ccc(N2CCOCC2)cc1)c1ccccc1,i,6.3,-0.3,3.4,5.4,-2.0
COc1ccccc1NC(=O)Cn1nnc(-c2ccccc2NC(=O)c2cccs2)n1,i,37.0*,0.3,1.9,3.4,6.6
O=C(/C=C/c1ccc(NC(=O)c2ccccc2-c2ccccc2C(=O)O)cc1)c1ccccc1,.,50.5*,30.7,20.2,-0.6,-1.2
COc1ccc2c(c1)c1ncn(Cc3ccc(F)cc3)c(=O)c1n2C,i,-1.9,2.0,-0.9,0.5,.
CC(=O)c1ccc(NC(=O)CCc2nc3sc4c(c3c(=O)[nH]2)CCCC4)cc1,i,13.9,11.5,9.5,10.6,-6.2
CCCn1cc([C@@H]2C[C@H]3CN(Cc4cccc(Cl)c4)C(=O)[C@]34CCCN24)c(C)n1,i,2.7,-0.7,3.3,2.2,4.1
COC(=O)NC(=C(Cl)Cl)S(=O)(=O)c1ccccc1,i,-0.5,0.1,-4.0,6.1,6.4
Nc1c(C(=O)Nc2ccc(S(=O)(=O)N3CCCC3)cc2)sc2nc3ccc(OC(F)(F)F)cc3cc12,.,15.0,42.6*,17.7,-4.0,-2.6
O=C1/C(=C\c2ccc(O)cc2)SC(=S)N1c1cccnc1,i,6.5,16.9,11.2,87.8*,-98.8
CN1/C(=C/C=C/c2n(C)c3cc([N+](=O)[O-])c([N+](=O)[O-])cc3[n+]2C)C(C)(C)c2ccccc21,i,11.0,95.1*,.,.,.
CCOC(=O)[C@]12CCCC=C1N(CCc1ccc(OC)c(OC)c1)C(=O)[C@H](CC(=O)NCC13CC4CC(CC(C4)C1)C3)C2,.,-6.2,-3.1,.,.,.
Cn1c(-c2ccc3c(c2)OCO3)cnc1NCc1ccc(Cl)cc1,i,-0.6,-3.9,2.2,-3.9,5.3
CCN(CC)S(=O)(=O)c1ccc(-c2nnc3sc4cccc(C)c4n23)cc1,i,-2.3,-0.8,3.9,1.6,-2.5
Cn1c(CN2CCOCC2)nnc1SCc1ccccc1,i,4.9,-2.6,-1.6,1.8,-15.3
COc1ccc(N(CC(=O)NCc2ccco2)S(=O)(=O)c2ccc(C)cc2)cc1OC,i,3.7,-2.6,0.8,3.7,3.8
CCOC(=O)C1=C(c2ccccc2)NC(N)=NC1c1ccc(OCc2ccc(Cl)cc2)c(OC)c1 (configuration not stated),i,5.2,14.0,2.1,2.3,19.1*
CN(C)c1ccc(/C=C/C(O)=C2/C(=O)N(C)C3(C)CC2c2ccccc2O3)cc1 (configuration not stated),.,.,.,188.4*,42.3*,.
COCCNC(=S)N(C)C1(c2ccccc2Cl)CCCCC1=O (configuration not stated),i,5.3,1.1,-2.0,-0.3,17.5*
COCCNc1cc(N)c([N+](=O)[O-])cc1[N+](=O)[O-],i,-2.1,44.6*,6.2,-0.2,7.7
